{
  "source": "ChEMBL document CHEMBL1139409",
  "about": "“Pestalachlorides A-C, antifungal metabolites from the plant endophytic fungus Pestalotiopsis adusta” (Bioorg Med Chem, 2008)",
  "assay_type_in_all_cases": "functional, organism-based",
  "key": {"Fusarium graminearum": {"system": "Fusarium graminearum", "test": "Antifungal activity against Gibberella zeae by Almar blue assay", "in_short": "(§1)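 Plant pathogen strains from CGMCC, maintained on potato dextrose agar; inocula from broth cultures grown 25 °C for 48 h, final suspension 1 × 10^4 hyphae/mL. Samples from 10 mg/mL DMSO stock, serially diluted, in triplicate, with alamar blue indicator; incubated 28 °C for 48 h, fluorescence read at Ex/Em 544/590 nm. Inhibition rate plotted against concentration to give IC50 and MIC; NCCLS-based method.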"}, "Fusarium culmorum": {"system": "Fusarium culmorum", "test": "Antifungal activity against Fusarium culmorum by Almar blue assay", "in_short": "as §1"}, "Verticillium albo-atrum": {"system": "Verticillium albo-atrum", "test": "Antifungal activity against Verticillium albo-atrum by Almar blue assay", "in_short": "as §1"}},
  "data": [
    {"smiles": "COc1c(Cl)c(C)c(Cl)c(O)c1C1NC(=O)c2c(O)cc(O)c(CC=C(C)C)c21", "note": "(racemic) [PESTALACHLORIDE A]", "values": [
      {"measurement": "IC50", "setting": "Fusarium graminearum", "value": 54.4, "unit": "µM"},
      {"measurement": "MIC", "setting": "Fusarium graminearum", "value": 114, "unit": "µM"},
      {"measurement": "IC50", "setting": "Fusarium culmorum", "value": 0.89, "unit": "µM"},
      {"measurement": "MIC", "setting": "Fusarium culmorum", "value": 7.2, "unit": "µM"},
      {"measurement": "IC50", "setting": "Verticillium albo-atrum", "value": 58.3, "unit": "µM"},
      {"measurement": "MIC", "setting": "Verticillium albo-atrum", "value": 114, "unit": "µM"}
    ]},
    {"smiles": "CC(C)=CCc1c(O)cc(O)c2c1C(=O)c1c(O)c(Cl)c(C)c(Cl)c1OC2", "note": "[PESTALACHLORIDE B]", "values": [
      {"measurement": "IC50", "setting": "Fusarium graminearum", "value": 1.1, "unit": "µM"},
      {"measurement": "MIC", "setting": "Fusarium graminearum", "value": 12.2, "unit": "µM"},
      {"measurement": "IC50", "setting": "Fusarium culmorum", "value": 4.7, "unit": "µM"},
      {"measurement": "MIC", "setting": "Fusarium culmorum", "value": 49, "unit": "µM"},
      {"measurement": "IC50", "setting": "Verticillium albo-atrum", "value": 7.9, "unit": "µM"},
      {"measurement": "MIC", "setting": "Verticillium albo-atrum", "value": 12.2, "unit": "µM"}
    ]},
    {"smiles": "COc1c(Cl)c(C)c(Cl)c2c1[C@H]1c3c(C=O)c(O)cc(O)c3C[C@@H]1C(C)(C)O2", "note": "(racemic) [PESTALACHLORIDE C]", "values": [
      {"measurement": "IC50", "setting": "Fusarium graminearum", "value": "> 118", "unit": "µM"},
      {"measurement": "MIC", "setting": "Fusarium graminearum", "value": "> 237", "unit": "µM"},
      {"measurement": "IC50", "setting": "Fusarium culmorum", "value": "> 118", "unit": "µM"},
      {"measurement": "MIC", "setting": "Fusarium culmorum", "value": "> 237", "unit": "µM"},
      {"measurement": "IC50", "setting": "Verticillium albo-atrum", "value": "> 118", "unit": "µM"},
      {"measurement": "MIC", "setting": "Verticillium albo-atrum", "value": "> 237", "unit": "µM"}
    ]}
  ]
}
